Experimental findings from ChEMBL document CHEMBL3421596, “A facile synthesis and microtubule-destabilizing properties of 4-(1H-benzo[d]imidazol-2-yl)-furazan-3-amines” (Eur J Med Chem, 2015) are described below.

Assay [1] deals with Paracentrotus lividus. As to the kind of experiment: Antiproliferative activity in sea urchin embryo assessed as antimitotic activity by measuring cleavage arrest exposed for 8 to 20 mins after fertilization and 45 to 55 mins before first mitotic cycle completion measured 2.5 to […] after fertilization. Type of assay: functional.
The test system of assay [2] is Paracentrotus lividus. Nature of the assay: Antiproliferative activity in sea urchin embryo assessed as antimitotic activity by measuring cleavage alteration exposed for 8 to 20 mins after fertilization and 45 to 55 mins before first mitotic cycle completion measured 2.5 to […] after fertilization. In kind it is functional.
Assay [3] has as its system Paracentrotus lividus. As to the kind of experiment: Antiproliferative activity in sea urchin embryo assessed as destabilization of microtubule by measuring embryo spinning after 15 mins to 20 hrs. Type of assay: functional.
A short description of assay [4]: Cytotoxicity against human NCI60 cells assessed as cell growth at 10 uM. Type of assay: functional. As to conditions: read-out: Activity. The gist of the method:
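NCI60 panel screened by the NCI Developmental Therapeutics Program at a single 10 µM concentration; mean cell growth percent reported.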

Assay [5] in a line: Cytotoxicity against human NCI60 cells. In kind it is functional.
Assay [6] has as its target Tubulin (Bos taurus, UniProt Q6B856+Q862L2+Q862F3). Nature of the assay: Inhibition of bovine tubulin polymerization by turbidity assay. Type of assay: protein assay.

For `Nc1nonc1-c1nc2ccccc2n1CC(=O)Nc1ccc(F)c(Cl)c1`, the values for the EC in assay [1], in assay [2] and in assay [3] were more than 4 µM, 2 µM and more than 4 µM, respectively. The growth at 10 µM in assay [4] was determined as 70.5%.

`N#Cc1ccc2[nH]c(-c3nonc3N)nc2c1`: the EC in assay [1], in assay [2] and in assay [3] was more than 4 µM in each case. Besides, the growth at 10 µM in assay [4] is 107%.

On to `Nc1nonc1-c1nc2ccccc2[nH]1`, for which the EC in assay [1] was more than 4 µM; in assay [2], 2 µM; in assay [3], more than 4 µM. For the same compound, the growth at 10 µM in assay [4] worked out at 103%.

As to `Nc1nonc1-c1nc2ccccc2n1Cc1cc2c(cc1Cl)OCO2`, the EC in assay [1], in assay [2] and in assay [3] was more than 4 µM in each case. The growth at 10 µM in assay [4] turned out to be 88.3%.

Take `CN(C)c1nc(N)nc(Cn2c(-c3nonc3N)nc3ccccc32)n1`: the values for the EC in assay [1], in assay [2] and in assay [3] were more than 4 µM, 2 µM and more than 4 µM, respectively. For the same compound, the growth at 10 µM in assay [4] was determined as 80.8%.

On to `Nc1nonc1-c1nc2ccccc2n1Cc1ccc(F)cc1`, for which the EC in assay [1] is more than 4 µM; in assay [2], 2 µM; in assay [3] it was more than 4 µM. In assay [5], halving of growth (GI50) required 8.91 µM.

Turning to `Nc1nonc1-c1nc2ccccc2n1Cc1cccc(Br)c1`, the IC50 (commonly the point on the concentration scale where inhibition reaches its midpoint) in assay [6] was 2.04 µM.

Take `COc1ccc(NC(=O)Cn2c(-c3nonc3N)nc3ccccc32)cc1Cl`: the EC in assay [1], in assay [2] and in assay [3] was more than 4 µM throughout. The growth at 10 µM in assay [4] was 100%.

Turning to `COc1ccc2[nH]c(-c3nonc3N)nc2c1`, the results for the EC in assay [1], in assay [2] and in assay [3] were more than 4 µM, 0.5 µM and more than 5 µM, respectively. Besides, the growth at 10 µM in assay [4] is 101%.

Turning to `c1ccc2[nH]c(-c3nonc3-n3cccc3)nc2c1`, the EC in assay [1], in assay [2] and in assay [3] was more than 4 µM in each case. Also, the growth at 10 µM in assay [4] was found to be 104%.
